According to ChEMBL document CHEMBL1131050, “Benzoxazole derivatives as novel 5-HT3 receptor partial agonists in the gut” (J Med Chem, 1998):

Key:
[1] = biological target: T1, Serotonin 3 (5-HT3) receptor (Rattus norvegicus, UniProt P35563+Q9JJ16); assay: Binding affinity for 5-hydroxytryptamine 3 receptor in rat cerebral cortex, determined by displacement of [3H]GR-65630; type: tissue-based
T1 sequence (P35563 whole entry): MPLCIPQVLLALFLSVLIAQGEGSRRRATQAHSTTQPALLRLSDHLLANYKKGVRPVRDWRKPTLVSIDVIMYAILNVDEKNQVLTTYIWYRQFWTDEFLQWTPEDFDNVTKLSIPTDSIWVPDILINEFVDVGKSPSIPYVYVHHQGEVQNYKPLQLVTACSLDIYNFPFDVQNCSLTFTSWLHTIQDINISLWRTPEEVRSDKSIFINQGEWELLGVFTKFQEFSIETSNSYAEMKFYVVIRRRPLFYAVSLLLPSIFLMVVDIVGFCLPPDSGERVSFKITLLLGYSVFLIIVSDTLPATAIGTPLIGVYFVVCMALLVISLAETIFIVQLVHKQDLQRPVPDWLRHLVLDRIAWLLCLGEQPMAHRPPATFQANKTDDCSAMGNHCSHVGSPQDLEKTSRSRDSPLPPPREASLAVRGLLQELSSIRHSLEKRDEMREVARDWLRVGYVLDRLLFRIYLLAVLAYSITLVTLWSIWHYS
T1 sequence (Q9JJ16 whole entry): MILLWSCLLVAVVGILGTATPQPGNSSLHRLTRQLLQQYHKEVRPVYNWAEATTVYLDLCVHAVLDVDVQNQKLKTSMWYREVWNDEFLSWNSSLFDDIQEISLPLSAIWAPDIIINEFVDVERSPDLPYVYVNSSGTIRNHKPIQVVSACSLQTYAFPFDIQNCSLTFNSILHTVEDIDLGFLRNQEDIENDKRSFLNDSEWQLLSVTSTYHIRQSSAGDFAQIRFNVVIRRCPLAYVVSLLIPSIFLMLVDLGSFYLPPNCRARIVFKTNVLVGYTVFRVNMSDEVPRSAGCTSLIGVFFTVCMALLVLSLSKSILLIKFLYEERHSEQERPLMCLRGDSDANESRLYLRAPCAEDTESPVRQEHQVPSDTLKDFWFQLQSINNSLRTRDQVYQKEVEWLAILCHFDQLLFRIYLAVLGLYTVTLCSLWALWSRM
How it was run: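 Membranes from cortex of male Wistar rats (250–300 g); 0.04 mg membrane incubated with 0.2 nM […], 60 min, 22 °C; filtration, three washes, filter counting. Nonspecific binding defined with 1 mM ICS205-930. Six replicates per dose; displacement curves fitted by nonlinear regression to give IC50, converted to Ki by Cheng–Prusoff.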

[2] = tested on: 5-HT3 receptor (Cavia porcellus); assay: Maximal partial agonist activity at 5-hydroxytryptamine 3 receptor of isolated guinea pig ileum as ratio to 5-HT response
[3] = tested on: 5-HT3 receptor (Cavia porcellus); assay: Potency of partial agonist action given by concentration producing 50% of individual maximal contraction of isolated guinea pig ileum
Mus musculus [4] = assay: Transition time (time required to evacuate the glass bead) in the distal colon in mice at dose 0.3 mg/kg; type: functional
How it was run: (§1)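 Male mice fasted 4 h. Compound given sc 20 min before a 3 mm glass bead was inserted 3 cm into the distal colon; time to expel the bead was recorded. 8 animals per group, mean ± SEM. Compared with control by ANOVA followed by Steel's multiple range test, p < 0.05.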

Mus musculus [5] = assay: Transition time (time required to evacuate the glass bead) in the distal colon in mice at dose 1 mg/kg; type: functional; how it was run: as §1
Mus musculus [6] = assay: Transition time (time required to evacuate the glass bead) in the distal colon in mice at dose 3 mg/kg; type: functional; how it was run: as §1
[7] = biological target: T2, 5-hydroxytryptamine receptor 1F (Rattus norvegicus) (UniProt P30940); assay: Inhibitory activity against 5-hydroxytryptamine 1 receptor using [3H]5-HT as radioligand at 10e-5 M concentration
T2 sequence (whole entry): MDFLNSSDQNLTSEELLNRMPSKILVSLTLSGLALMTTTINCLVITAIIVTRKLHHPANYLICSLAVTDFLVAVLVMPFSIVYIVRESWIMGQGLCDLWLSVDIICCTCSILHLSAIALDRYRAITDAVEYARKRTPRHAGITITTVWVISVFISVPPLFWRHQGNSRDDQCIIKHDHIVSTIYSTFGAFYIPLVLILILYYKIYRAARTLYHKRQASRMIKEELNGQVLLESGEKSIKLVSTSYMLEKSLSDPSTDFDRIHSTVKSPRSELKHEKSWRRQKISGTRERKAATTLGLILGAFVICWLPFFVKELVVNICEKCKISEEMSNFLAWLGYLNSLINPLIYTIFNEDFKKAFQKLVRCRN

[8] = biological target: T3, 5-hydroxytryptamine receptor 1A (Mus musculus) (UniProt Q64264); assay: Inhibitory activity against 5-hydroxytryptamine 1A receptor using [3H]8-OH-DPAT as radioligand at 10e-5 M concentration
T3 sequence (whole entry): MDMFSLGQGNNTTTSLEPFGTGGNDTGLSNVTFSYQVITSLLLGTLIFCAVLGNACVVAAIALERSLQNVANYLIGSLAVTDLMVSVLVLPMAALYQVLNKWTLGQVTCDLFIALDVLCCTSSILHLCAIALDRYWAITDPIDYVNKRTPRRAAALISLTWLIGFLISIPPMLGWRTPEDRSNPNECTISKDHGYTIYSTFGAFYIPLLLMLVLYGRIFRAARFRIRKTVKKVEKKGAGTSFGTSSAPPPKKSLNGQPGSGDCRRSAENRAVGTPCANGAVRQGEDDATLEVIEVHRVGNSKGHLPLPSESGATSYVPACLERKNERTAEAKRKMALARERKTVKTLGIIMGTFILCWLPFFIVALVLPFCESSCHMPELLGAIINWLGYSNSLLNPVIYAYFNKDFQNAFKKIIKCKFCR

[9] = biological target: 5-hydroxytryptamine receptor 2A (Bos taurus) (UniProt Q75Z89); assay: Inhibitory activity against 5-hydroxytryptamine 2 receptor using [3H]-ketanserin as radioligand at 10e-5 M concentration
[10] = biological target: T1, Serotonin 3 (5-HT3) receptor; assay: Binding affinity for 5-hydroxytryptamine 3 receptor was determined by measuring displacement of [3H]GR-65630 from rat brain cortices
[11] = biological target: GABA-A receptor; anion channel (Homo sapiens) (UniProt P14867+P47870+P18507+P28472+P48169+Q99928+Q9UN88+P34903+O00591+O14764+Q8N1C3+P18505+P78334+P47869+P31644+Q16445); assay: Inhibition of [3H]flunitrazepam binding to GABA-A central benzodiazepine receptor at 10e-5 M; type: protein-complex assay
[12] = biological target: Beta-2 adrenergic receptor (Canis lupus familiaris) (UniProt P54833); assay: Inhibitory activity against non-selective beta adrenergic receptor using [3H]DHA as radioligand at 10e-5 M concentration
[13] = biological target: D(1A) dopamine receptor (Mus musculus) (UniProt Q61616); assay: Inhibitory activity against Dopamine receptor D1 using [3H]SCH-23390 as radioligand at 10e-5 M concentration at 10e-5 M concentration
Mus musculus [14] = assay: Inhibitory activity against 5-HT evoked diarrhea in mice, sc; type: functional; settings: read-out: ID50 (the source's name)
Mus musculus [15] = assay: Transition time (time required to evacuate the glass bead) in the distal colon in mice at dose 30 mg/kg; type: functional; how it was run: as §1
Rattus norvegicus = species: Rattus norvegicus; assay: Inhibitory dose against 5-HT-Evoked Bezold-Jarisch (B-J) reflex in rats; type: functional; settings: read-out: ID50 (the source's name)
[16] = biological target: D(2) dopamine receptor (Homo sapiens) (UniProt P14416); assay: Inhibitory activity against Dopamine receptor D2 using [3H]-spiperone as radioligand at 10e-5 M concentration
[17] = tested on: Alpha-1 adrenergic receptor (Rattus norvegicus); assay: Inhibitory activity against Alpha-1 adrenergic receptor using [3H]prazosin as radioligand at 10e-5 M concentration
[18] = tested on: Alpha-2 adrenergic receptor (Rattus norvegicus); assay: Inhibitory activity against Alpha-2 adrenergic receptor using [3H]rauwolscine as radioligand at 10e-5 M concentration

Beta-2 adrenergic receptor (Canis lupus familiaris), sequence (P54833 whole entry, looked up): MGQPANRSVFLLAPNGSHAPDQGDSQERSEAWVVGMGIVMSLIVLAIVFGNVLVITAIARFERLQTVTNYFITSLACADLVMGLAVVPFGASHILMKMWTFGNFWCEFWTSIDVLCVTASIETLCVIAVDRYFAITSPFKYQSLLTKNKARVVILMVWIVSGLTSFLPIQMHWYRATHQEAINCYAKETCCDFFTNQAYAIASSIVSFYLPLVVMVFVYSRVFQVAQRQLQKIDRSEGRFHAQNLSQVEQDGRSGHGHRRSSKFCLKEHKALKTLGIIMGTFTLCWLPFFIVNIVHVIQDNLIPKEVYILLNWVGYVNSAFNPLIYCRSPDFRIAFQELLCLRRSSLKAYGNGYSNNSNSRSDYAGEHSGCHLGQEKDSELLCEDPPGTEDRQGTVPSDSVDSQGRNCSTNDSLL
5-hydroxytryptamine receptor 2A (Bos taurus), sequence (Q75Z89 whole entry): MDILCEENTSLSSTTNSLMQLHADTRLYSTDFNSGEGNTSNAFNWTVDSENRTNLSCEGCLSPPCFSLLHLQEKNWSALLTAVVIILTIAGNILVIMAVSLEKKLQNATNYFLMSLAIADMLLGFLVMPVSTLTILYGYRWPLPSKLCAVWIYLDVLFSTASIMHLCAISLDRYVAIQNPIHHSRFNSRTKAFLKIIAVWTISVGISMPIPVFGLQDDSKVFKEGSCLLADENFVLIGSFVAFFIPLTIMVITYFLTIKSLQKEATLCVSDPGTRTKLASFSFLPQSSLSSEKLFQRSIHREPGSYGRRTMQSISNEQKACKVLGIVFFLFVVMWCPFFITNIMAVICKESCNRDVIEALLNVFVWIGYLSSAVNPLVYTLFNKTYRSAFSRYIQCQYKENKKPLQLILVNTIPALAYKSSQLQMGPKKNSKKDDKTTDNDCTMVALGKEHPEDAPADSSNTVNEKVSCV
D(1A) dopamine receptor (Mus musculus), sequence (Q61616 whole entry): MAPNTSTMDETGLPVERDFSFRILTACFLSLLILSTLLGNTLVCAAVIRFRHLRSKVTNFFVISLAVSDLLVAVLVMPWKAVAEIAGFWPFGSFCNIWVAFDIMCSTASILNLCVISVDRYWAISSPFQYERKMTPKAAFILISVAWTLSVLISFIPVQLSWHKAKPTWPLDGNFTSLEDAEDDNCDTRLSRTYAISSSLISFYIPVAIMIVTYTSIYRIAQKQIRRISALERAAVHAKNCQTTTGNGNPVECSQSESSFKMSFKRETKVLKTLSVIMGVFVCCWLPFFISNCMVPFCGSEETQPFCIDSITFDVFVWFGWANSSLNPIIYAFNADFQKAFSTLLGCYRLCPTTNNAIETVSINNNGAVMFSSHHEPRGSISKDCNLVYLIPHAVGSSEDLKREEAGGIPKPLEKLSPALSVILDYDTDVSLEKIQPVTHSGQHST
D(2) dopamine receptor (Homo sapiens), sequence (P14416 whole entry): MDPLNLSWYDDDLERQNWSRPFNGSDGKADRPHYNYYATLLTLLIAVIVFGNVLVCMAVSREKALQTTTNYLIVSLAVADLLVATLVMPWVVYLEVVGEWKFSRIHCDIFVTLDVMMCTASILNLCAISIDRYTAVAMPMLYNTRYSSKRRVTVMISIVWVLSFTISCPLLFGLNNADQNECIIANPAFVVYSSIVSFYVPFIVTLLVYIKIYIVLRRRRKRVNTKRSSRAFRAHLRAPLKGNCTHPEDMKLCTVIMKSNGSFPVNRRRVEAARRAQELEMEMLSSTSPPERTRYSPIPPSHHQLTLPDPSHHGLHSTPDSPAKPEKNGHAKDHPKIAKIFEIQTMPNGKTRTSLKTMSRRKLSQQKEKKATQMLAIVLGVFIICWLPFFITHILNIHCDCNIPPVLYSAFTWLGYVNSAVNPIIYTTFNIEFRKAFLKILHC

Row | Compound | inhibition at 10^-7 M [1] [%] | IA [2] | pD2 [3] | other results
1 | Cc1cc2oc(N3CCN(C)CC3)nc2cc1Cl | 95 | 0.28 | 6.28 | –
2 | Cc1ccc2oc(N3CCN(C)CC3)nc2c1 | 83 | 0.72 | 6 | –
3 | Cc1cc(Cl)cc2nc(N3CCN(C)CC3)oc12 | 85 | 0.24 | 6.7 | –
4 | CN1CCCN(c2nc3cc(Cl)ccc3o2)CC1 | 87 | 0.31 | 7 | –
5 | CN1CCN(c2nc3cc(Cl)ccc3o2)CC1 | 94 | 0.5 | 6.07 | –
6 | CN1CCN(c2nc3cc(Br)ccc3o2)CC1 | 92 | 0.48 | 6.21 | –
7 | CN1CCN(c2nc3cc(Cl)cc(Cl)c3o2)CC1 | 62 | 0.14 | 6.51 | –
8 | c1ccc2oc(N3CCCCC3)nc2c1 | – | – | < 5 | –
9 | Cc1c(Cl)cc2nc(N3CCN(C)CC3)oc2c1C | 101 | 0.14 | 6.67 | –
10 | Cc1c(Cl)cc2nc(N3CCN(C)CC3)oc2c1Cl | 96 | 0.1 | 6.64 | –
11 | c1ccc2oc(C3CCNCC3)nc2c1 | 39 | 0.31 | 5.59 | –
12 | Cc1ccc2nc(N3CCN(C)CC3)oc2c1 | 74 | 0.85 | 5.15 | –
13 | c1ccc2oc(N3CCNCC3)nc2c1 | 83 | – | – | –
14 | CN1CCN(c2nc3cc(C(F)(F)F)ccc3o2)CC1 | 22 | – | < 5 | –
15 | CN1C2CCCC1CC(NC(=O)c1nn(C)c3ccccc13)C2 (stereo not given) [GRANISETRON] | – | – | – | Time (Mus musculus [4]): 373 s; Time (Mus musculus [5]): 614 s; Time (Mus musculus [6]): 827 s
16 | Cc1cc2nc(N3CCN(C)CC3)oc2cc1C | 32 | 0.66 | 6.16 | –
17 | Cc1cccc2nc(N3CCN(C)CC3)oc12 | 77 | 0.58 | 5.46 | –
18 | Cc1cc(C)c2oc(N3CCN(C)CC3)nc2c1 | 94 | 0.62 | 6.32 | –
19 | CN1CCN(c2nc3ccccc3o2)CC1 | 55 | 0.62 | 5.01 | –
20 | Cc1cccc2oc(N3CCN(C)CC3)nc12 | 25 | – | < 5 | –
21 | CN1CCN(c2nc3cc(F)ccc3o2)CC1 | 91 | 0.64 | 5.57 | –
22 | CCc1ccc2oc(N3CCN(C)CC3)nc2c1 | 11 | – | < 5 | –
23 | CN1CCCN(c2nc3ccccc3o2)CC1 | 86 | 0.54 | 6.03 | –
24 | Cc1cc(Cl)cc2nc(N3CCCN(C)CC3)oc12 | 98 | 0.12 | 7.76 | inhibition [7]: 14%; inhibition [8]: -3%; inhibition [9]: 23%; Ki [10]: 1.1 nM; inhibition [11]: 12%; inhibition [12]: 24%; inhibition [13]: 18%; ED50 (Mus musculus [14]): 0.3 mg/kg; Time (Mus musculus [4]): 262.6 s; Time (Mus musculus [6]): 357.2 s; Time (Mus musculus [15]): 328.8 s; ED50 (Rattus norvegicus): 0.0876 mg/kg; inhibition [16]: 5%; inhibition [17]: 22%; inhibition [18]: 33%
